# According to ChEMBL document CHEMBL1124871, “Synthesis and antiviral activity of some acyclic and C-acyclic pyrrolo[2,3-d]pyrimidine nucleoside analogues” (J Med Chem, 1990):
# Test system: Human alphaherpesvirus 2
# Assay: Inhibitory activity against herpes simplex virus
# Format: functional, organism-based
# Conditions: not given
# How it was run: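 One-day-old confluent HEp-2 monolayers preinfected 1.5 h at 37 °C with HSV-2 (G and Lovelace strains); 3-fold dilutions over seven points, 72 h at 37 °C. Virus presence and toxicity scored visually by CPE. Uninfected cells with compound served as cytotoxicity control; virus inoculum checked by back-titration. IC50 recorded.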
row,Structure (SMILES),IC50
1,Nc1nc2c(ncn2COC(CO)CO)c(=O)[nH]1 [GANCICLOVIR],32 µM

# Test system: not listed separately
# Assay: Therapeutic ratio at 400 uM toxicity to Alex cells.
# Format: cell-based
# Conditions: human
Structure (SMILES),selectivity ratio,selectivity ratio at 400 µM
N#Cc1cn(COC(CO)CO)c2nc(N)nc(O)c12,133,–
CSc1c(C#N)c2c(N)ncnc2n1COC(CO)CO,–,40

# Test system: Human immunodeficiency virus
# Assay: Inhibitory activity against HIV in Alex cells
# Format: functional, organism-based
# Conditions: Human immunodeficiency virus 1, Alex
# How it was run: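 Alex cells preinfected with HIV for 3 h at 37 °C; compounds added in 3- or 5-fold dilutions (four for screening, eight for confirmation). Incubated 8 days at 37 °C in CO2, medium/sample changed on day 4. Reverse transcriptase measured on day 8. Uninfected cells exposed to the same dilutions for cytotoxicity. IC50 recorded.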
row,Structure (SMILES),IC50
1,N#Cc1cn(CC(O)CO)c2nc(N)nc(O)c12 (centres undefined),> 200 µM
2,CSc1c(C#N)c2c(N)ncnc2n1COCCO,> 200 µM
3,CSc1c(C(N)=O)c2c(O)nc(N)nc2n1COC(CO)CO,> 200 µM
4,NC(=O)c1cn(COCCO)c2nc(N)nc(O)c12,> 200 µM
5,N#Cc1cn(COCCO)c2nc(N)nc(O)c12,> 200 µM
6,CSc1c(C(N)=O)c2c(N)ncnc2n1CC(O)CO (centres undefined),> 200 µM
7,NC(=O)c1cn(CC(O)CO)c2nc(N)nc(O)c12 (centres undefined),> 200 µM
8,CSc1c(C#N)c2c(O)nc(N)nc2n1COC(CO)CO,> 200 µM
9,CSc1c(C#N)c2c(O)nc(N)nc2n1CC(O)CCO (centres undefined),> 200 µM
10,N#Cc1cn(CC(O)CCO)c2ncnc(N)c12 (centres undefined),> 200 µM
11,CSc1c(C#N)c2c(O)nc(N)nc2n1CC(O)CO (centres undefined),> 200 µM
12,CSc1c(C#N)c2c(O)nc(N)nc2n1COCCO,> 200 µM
13,N#Cc1cn(COCCO)c2ncnc(N)c12,46 µM
14,NC(=O)c1cn(COCCO)c2ncnc(N)c12,> 200 µM
15,CSc1c(C(N)=O)c2c(N)ncnc2n1COCCO,> 200 µM
16,NC(=O)c1cn(COC(CO)CO)c2ncnc(N)c12,> 200 µM

row,Structure (SMILES),IC50
1,CSc1c(C(N)=O)c2c(N)ncnc2n1CC(O)CCO (centres undefined),> 200 µM
2,CSc1c(C#N)c2c(N)ncnc2n1CC(O)CO (centres undefined),> 200 µM
3,NC(=O)c1cn(COC(CO)CO)c2nc(N)nc(O)c12,> 200 µM
4,N#Cc1cn(COC(CO)CO)c2nc(N)nc(O)c12,3 µM
5,N#Cc1cn(CC(O)CO)c2ncnc(N)c12 (centres undefined),197 µM
6,N#Cc1cn(CC(O)CCO)c2nc(N)nc(O)c12 (centres undefined),> 200 µM
7,CSc1c(C(N)=O)c2c(N)ncnc2n1COC(CO)CO,> 200 µM
8,CSc1c(C(N)=O)c2c(O)nc(N)nc2n1CC(O)CO (centres undefined),> 200 µM
9,NC(=O)c1cn(CC(O)CO)c2ncnc(N)c12 (centres undefined),> 200 µM
10,NC(=O)c1cn(CC(O)CCO)c2ncnc(N)c12 (centres undefined),> 200 µM
11,CSc1c(C(N)=O)c2c(O)nc(N)nc2n1CC(O)CCO (centres undefined),> 200 µM
12,CSc1c(C#N)c2c(N)ncnc2n1COC(CO)CO,20 µM
13,NC(=O)c1cn(CC(O)CCO)c2nc(N)nc(O)c12 (centres undefined),> 200 µM
14,CSc1c(C#N)c2c(N)ncnc2n1CC(O)CCO (centres undefined),100 µM
15,Cc1cn([C@H]2C[C@H](N=[N+]=[N-])[C@@H](CO)O2)c(=O)[nH]c1=O [ZIDOVUDINE],0.01 µM
